Our source for the outcome values is PubChem BioAssay.

The source made the active and inactive calls.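 How the source made its calls: active means mean duplicate activation above the buffer control mean plus 5 SD of those controls; inactive means the rest.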

Potassium voltage-gated channel subfamily E member 1 (Homo sapiens) + Potassium voltage-gated channel subfamily KQT member 1 (Homo sapiens), sequence (P51787 whole entry, looked up): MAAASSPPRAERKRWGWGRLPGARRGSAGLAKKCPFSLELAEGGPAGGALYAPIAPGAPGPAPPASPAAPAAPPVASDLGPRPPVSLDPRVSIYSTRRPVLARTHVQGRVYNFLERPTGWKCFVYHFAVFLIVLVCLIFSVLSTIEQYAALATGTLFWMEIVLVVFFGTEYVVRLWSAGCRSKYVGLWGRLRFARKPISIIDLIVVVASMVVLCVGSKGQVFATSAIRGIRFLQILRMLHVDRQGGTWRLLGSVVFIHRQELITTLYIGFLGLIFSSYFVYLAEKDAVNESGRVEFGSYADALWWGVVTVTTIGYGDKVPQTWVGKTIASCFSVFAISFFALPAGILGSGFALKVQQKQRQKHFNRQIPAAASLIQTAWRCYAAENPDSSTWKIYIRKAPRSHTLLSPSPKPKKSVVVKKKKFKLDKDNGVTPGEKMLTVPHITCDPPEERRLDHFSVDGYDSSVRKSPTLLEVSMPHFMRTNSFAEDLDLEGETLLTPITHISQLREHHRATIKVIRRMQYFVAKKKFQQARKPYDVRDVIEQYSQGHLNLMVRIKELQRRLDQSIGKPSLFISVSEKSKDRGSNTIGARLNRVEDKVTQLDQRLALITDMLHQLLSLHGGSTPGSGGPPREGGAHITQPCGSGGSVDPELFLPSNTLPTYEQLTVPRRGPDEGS

The assay deals with Potassium voltage-gated channel subfamily E member 1 (Homo sapiens) + Potassium voltage-gated channel subfamily KQT member 1 (Homo sapiens) (UniProt P15382+P51787). Kind of assay: KCNQ1-E1 channel activation – thallium flux, CHO-K1 KCNQ1/E1 cells, selectivity assay for KCNQ1 potentiator project, confirmation (AID 493186). The following applies: FluxOR thallium flux, at 10 µM. The method in brief:
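Test system: CHO-K1 cells with KCNQ1/E1; dosing: one test concentration; signal: FluxOR Tl+ flux fluorescence, kinetic read; incubation: 90-min dye loading then 20-min compound exposure, both at room temperature; read-out basis: percent of R-L3 effect over buffer; replication: duplicate wells per compound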
`O=C(O)CCCN1C(=O)/C(=C\c2ccc(-c3nc4ccccc4s3)o2)SC1=S`: the result was inactive. Consider `CC(C)NS(=O)(=O)c1ccc(NC(=O)C(C)Oc2ccc(C(=O)c3ccccc3)cc2)cc1` (centres undefined), for which the outcome was inactive. As for `O=C1C=CC(=O)N1CCNc1ncc(C(F)(F)F)cc1Cl`, the entry is “inactive”. Under `CCN(CC)c1ncnc2sc3c(c12)CCC3` stands “inactive”.
